# Data published in paper PMC5483893 (Journal of Medicinal Chemistry, 2017).
# Key:
# [1] = test system: acetylated α-tubulin (AcTub) in QBI-293 cells; assay: Acetyl-tubulin assay; type: cell-based
# Procedure, shortened: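 QBI-293 cells kept at 37 °C, 5% CO₂, trypsinised and plated at 6 × 10⁵ cells/well, then exposed overnight-later to vehicle (DMSO) or test compound for 4 h. Lysis in RIPA with protease inhibitors, 1 mM PMSF and 1 μM TSA; 100000g spin, 30 min, 4 °C. BCA protein, then AcTub ELISA. Fold-change versus vehicle, at least triplicate, two-tailed unpaired t test.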
# [2] = test system: COX-derived PGD2 and PGE2 in RBL-1 cells; type: cell-based, rat
# [3] = test system: total α-tubulin in QBI-293 cells; assay: Total α-tubulin ELISA; type: cell-based; settings: at doses typically required to induce an elevation in AcTub
# Procedure, shortened: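 QBI-293 cells were plated at 6 × 10⁵ cells/well, grown overnight at 37 °C and 5% CO₂, then given fresh medium with vehicle (DMSO) or 1 and 10 μM test compound for 4 h. Lysis was in RIPA with protease inhibitors, 1 mM PMSF and 1 μM TSA, followed by 100000g for 30 min at 4 °C. Supernatant was BCA-normalized and α-tubulin measured by ELISA as fold-change versus vehicle. Samples were run at least in triplicate; significance was by two-tailed unpaired t test.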
smiles,measurement,setting,value
"Fc1cccc(F)c1-c1c(Cl)nc(Cl)n1-c1ccccc1Cl [Compound 104, 2,4-Dichloro-1-(2-chlorophenyl)-5-(2,6-difluorophenyl)-1H-imidazole]",elevation in AcTub without decrease of α-tubulin,[1]; 1 or 10 μM,produce an elevation in AcTub at 1 or 10 μM without decreasing α-tubulin level
same,inhibition in the PGD2/PGE2 assay,[2]; RBL-1 cells,> 50%
"COc1ccc(-c2cncn2-c2ccc(Cl)cc2)cc1 [Compound 51, 1-(4-Chlorophenyl)-5-(4-methoxyphenyl)-1H-imidazole]","MT activity (AcTub increase), inactive compounds","[1]; QBI-293 cells, 1 and 10 μM",essentially devoid of MT activity
same,inhibition of the combined PGD2/PGE2 synthesis,"[2]; RBL-1 cell assay, tested at 10 μM",near complete inhibition
"Cc1nc(Cl)c(-c2c(F)ccc(F)c2F)n1-c1ccc(Cl)c(F)c1 [Compound 71, 4-Chloro-1-(4-chloro-3-fluorophenyl)-2-methyl-5-(2,3,6-trifluorophenyl)-1H-imidazole]",shape of concentration–response in the AcTub assay,[1]; comparison of 1 and 10 μM,bell-shaped concentration–response relationship
same,effect on total α-tubulin levels,[3],cause a significant reduction in total α-tubulin levels
